This is an account of results in the RNAGym collection of RNA variant scans (doi:10.1126/science.aae0568).

Fewer inactive variants are shown than the library holds.

B1: tRNA (parent)
chain: GUUCCGUUGGCGUAAUGGUAACGCGUCUCCCUCCUAAGGAGAAGACUGCGGGUUCGAGUCCCGUACGGAACG

The data set covers variants of B1. The data set can be described thus: yeast fitness relative to wild type (ratio to wild type); higher = fitter; tRNA-Arg(CCU), competitive growth, 37 C, YPD. In outline:
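A pool of Saccharomyces cerevisiae strains, each with a tRNA-Arg(CCU) gene variant at the native genomic locus, was competed in YPD at 37°C for 24 hours across six parallel replicates. The variants had been chemically synthesised at a 3% per-site mutation rate over 69 sites, and gene amplicons before and after competition were read by 100-nucleotide paired-end sequencing. Darwinian fitness relative to wild type rested on changes in genotype frequencies. Genotypes required ≥ 100 starting reads, and estimates < 0.5 were set to 0.5.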
Turning to U26G C31G A40C C49U C66A, the yeast fitness is 0.587. The value for G25U U32C A36U G56C A65C was not above 0.5; that for G25C G38C C60G was 0.747. The value for G25C G39A was 0.787; that for G25C U32G G38A C61U was not above 0.5. The same measure for G25C C31G C62U: 0.737; for U26C A42U A69C: 0.669; for U26A C30G A37C U59A: not above 0.5. U26A C31G G63C: the yeast fitness is not above 0.5. The value for U26A C66A was 0.572. The same measure for U26A C66U: 0.824; for G25C C49G: 0.781. The same measure for U26G C46A A65G: 0.682.

For the variant U26C G48C, the yeast fitness was found to be 0.86.

For G25C G67A, the yeast fitness was determined as 1.01. In the case of U26G A42G A43C C46G, the yeast fitness is 0.677. The value for U26C U32C C33G A42C C49G G58C C62G was not above 0.5; that for U26A G44C C55U G67U was 0.759.

For the variant G25C C33A A57U A69U, the yeast fitness worked out at 0.548.

Consider U26G C46G, for which the yeast fitness came out at 0.807.

On to U26C C30G C61U, for which the yeast fitness is not above 0.5. As to U26A A42G G48C C62G, the yeast fitness is not above 0.5. The same measure for G25C C30U A70C: 0.596; for U26G C55G U59A U64G: not above 0.5; for G25C C29U C34G: not above 0.5. The value for U26C U32C A70G was 0.659.

For G25C G48A G63A A69G, the yeast fitness is not above 0.5. The value for U26C C31G was 0.875; that for U26C C31U was 1.07; that for U26C C27U C62A was 0.658. On to U26A G41C A65G G67A, for which the yeast fitness is not above 0.5.

As to U26C A42C, the yeast fitness is 0.828. The same measure for U26C A42U: 1.01. The value for G25C C30U A69C was 0.606; that for U26A C34G C49A U53C A69U was not above 0.5; that for U26C C61G was 0.591.

Consider U26C C27G A40C, for which the yeast fitness was not above 0.5. The same measure for U26C C31U C49G: 0.622; for U26A A42C: 0.97.

On to U26A A42G, for which the yeast fitness came out at 0.891. The value for U26C G56C A65G was not above 0.5; that for U26A A70G was 0.924; that for U26C C30G G41A C60G C62U G68A was not above 0.5. The same measure for U26C G51A: 0.774. The value for G25C C27A C66U was not above 0.5; that for G25C C29G A43G C49G was 0.647; that for U26A C30A C34A G48C was 0.583.

Turning to U26A C27U C29A A65G G68C, the yeast fitness is not above 0.5. The same measure for G25U A36U G56C: not above 0.5; for G25C G44A: 0.97; for U26A C62A: 0.803. Turning to G25C U26G C46G C62G, the yeast fitness is not above 0.5.

With G25C C29U C30U U35C A40C, the yeast fitness was not above 0.5. The value for G25C C27G C46G C55A was not above 0.5; that for U26G A45G C46U U53G G63A C66U A69U was not above 0.5.

Turning to U26C A37G G67C, the yeast fitness was determined as 0.614. The value for U26A A40G was 0.657. As to U26A C33A C34G, the yeast fitness turned out to be 0.644. The same measure for G25C C29G A43C: not above 0.5. The same measure for G25C C29G A43G: not above 0.5.

Take G25C G51A: the yeast fitness amounted to 1.01.

With U26A U54A, the yeast fitness amounted to 0.589. The same measure for U26C C27U A57G: 0.725; for U26A G52C: 0.645; for G25C U26A U35C: not above 0.5.

Consider G25C U28C A69G A70C, for which the yeast fitness is not above 0.5. Regarding G25C U28C A70C, the yeast fitness turned out to be 0.563. The same measure for G25C G63A: 0.955.

As to G25C U28C C62U A70C, the yeast fitness was not above 0.5. Turning to U26A G63A G68C A69G, the yeast fitness is not above 0.5.

Take U26C G58A: the yeast fitness was 1. On to U26G A42U, for which the yeast fitness was 0.795. The value for G25C C29U A65C A70U was not above 0.5; that for U26A A36U C49A was not above 0.5; that for U26C A40G was 1.03. As to G25C C31G C61G C66G, the yeast fitness amounted to 0.674. For the variant U26C A43U A70U, the yeast fitness came out at 0.707. The same measure for U26A C46A C62G: 0.797. The value for U26C G56C A57C A70U was not above 0.5; that for G25C A65G was 1. The value for U26C C30A C49U was 0.533. As to U26C C27G C33G A37U G41A A57G C62G, the yeast fitness is not above 0.5. The same measure for G25C G41C A70C: 0.559. The same measure for G25C C49U U54G: 0.58; for G25C C33A A43C G68A: not above 0.5.

Regarding U26C A36C C62A, the yeast fitness was not above 0.5. The same measure for U26C U28A: 0.727; for U26C U28C: 0.81; for U26A G44C A57C A69U: 0.653. The value for U26G C29G A45C was not above 0.5; that for G25C C34G A57G was not above 0.5; that for G25C C29A U32A A65U was not above 0.5. The same measure for U26G C31U G68C: 0.636; for U26C A36G A45G: not above 0.5; for U26C G67U: 0.696.

Regarding G25C A45G G50A C62G, the yeast fitness is not above 0.5. U26C A43U G63A: the yeast fitness worked out at 0.658. The value for G25C C66U A69C was 0.685. As to G25C U54G, the yeast fitness is 0.581. On to G25C C27G, for which the yeast fitness turned out to be 0.553. The value for U26C C30G C34A C49G G50A U64A was not above 0.5. In the case of U26A G41C C46U, the yeast fitness amounted to 0.797. The same measure for U26A C29G A43G A45U: not above 0.5; for G25C G50A: 1; for U26A U54A G58A: not above 0.5. The same measure for U26A C30A A37C A43U G51C: 0.595; for G25C C27G U47C: not above 0.5; for U26A G50A: 0.875. The same measure for U26A C33A A45C A65U G67C: not above 0.5; for G25C G38A: 0.951. Regarding G25C U32C, the yeast fitness turned out to be 0.948. The same measure for G25C U32G: 0.655; for U26G A37G G51C: 0.801. Consider G25C C34G G51A, for which the yeast fitness is not above 0.5.

For the variant U26C G56C, the yeast fitness amounted to 0.697. For the variant U26C A40G C49U, the yeast fitness was found to be 0.502. The same measure for U26C C49A G67A: not above 0.5; for U26G C27U C49U C66U: 0.577. The same measure for U26C A45C: 0.857; for U26C A37U A45U G63A: not above 0.5; for U26C C31U A43G: 1.12. Turning to G25C C60G, the yeast fitness was found to be 0.665. The same measure for U26A C27U: 0.919; for U26A U54A C55U: not above 0.5; for U26A C29U C31U G48A: 0.596.

For the variant G25C G52A, the yeast fitness is 0.748. The value for G25C C31A was 0.677; that for G25C C31G was 0.704; that for U26A A43U A65U was 0.618. The value for G25C A69U was 0.929; that for U26C C33U U53A C66A was not above 0.5. The same measure for U26G C31U C55U: 0.564.

G25C C31A A69C: the yeast fitness turned out to be 0.585. The same measure for U26G A40G: 0.778; for U26G A45C: 0.795; for U26G A45U G50A: 0.535. As for U26A A57C G67A A69U, the yeast fitness came to 0.58. The value for U26A C61A A65U was 0.686; that for G25C C55U was 0.916; that for G25C C55U A69U was 0.609. Turning to U26C C30U U59A A69U, the yeast fitness was not above 0.5. Regarding U26A U28C C30G, the yeast fitness was not above 0.5. The value for U26A C34G G56A was 0.565; that for G25C G41C A42U C49A was not above 0.5; that for U26C A37U was 0.702. The value for U26A C30A C34A A45C was not above 0.5; that for G25C C66U was 0.972; that for G25C C66G was 0.639. The value for G25C C66A was 0.677; that for U26C C30U was 0.67. On to G25C C61A C66U, for which the yeast fitness is not above 0.5. Consider G25C U26G C46G G51A A70U, for which the yeast fitness was not above 0.5. The value for U26C C60A was 0.572; that for U26A C27A U28A C34U was not above 0.5; that for U26A G48C was 0.78. The same measure for G25C C49U G51A: 0.568. The same measure for G25C C31G C34G A57C: not above 0.5. Take U26C U64A: the yeast fitness is 0.699. The value for U26C C31A A42U was 0.9; that for U26C G63A was 0.916. The value for U26G C29A A42C was 0.586. Consider U26G C49U, for which the yeast fitness worked out at 0.974. The same measure for G25C A45C A70C: 0.677; for U26G C27G C33U G39C U47C C49U: not above 0.5. Turning to U26C C27G A40C C66U, the yeast fitness is not above 0.5.

Take U26A C31G: the yeast fitness was 0.942. The same measure for G25C C29A G52A C66U: not above 0.5.
